Assay outcomes from PubChem BioAssay.
This is a sample that favours compounds with a hit; in the whole collection about 3.3% have one here.
NRP1-CendR mod: alters CendR peptide binding to human NRP-1 | AID 602438 | FAM-RPARPAR peptide binding to NRP-1, fluorescence polarization | 360,000 compounds, 0.85% hits | inhibition, % at 25 µM | O14786;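 active means inhibition or corrected inhibition above about 18%, plus a signal ratio from 0.5 to 1.5, limit read from the data, passing the limit was not always enough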
HTR2A ag: mouse HTR2A agonism via beta-arrestin recruitment. P35363. activation, % at 7.6 µM. CHO-K1 mHTR2A beta-arrestin complementation, luminescence; percent of 30 µM serotonin response. 360,000 compounds, 0.66% hits. AID 624169;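 active means activation above a run cutoff, the mean activation of all tested compounds plus 3 SD, cut at about 14% in these data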;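 further: 0% = plate median of compound wells and 100% = 30 µM serotonin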
Target sequence (P35363 whole entry, looked up): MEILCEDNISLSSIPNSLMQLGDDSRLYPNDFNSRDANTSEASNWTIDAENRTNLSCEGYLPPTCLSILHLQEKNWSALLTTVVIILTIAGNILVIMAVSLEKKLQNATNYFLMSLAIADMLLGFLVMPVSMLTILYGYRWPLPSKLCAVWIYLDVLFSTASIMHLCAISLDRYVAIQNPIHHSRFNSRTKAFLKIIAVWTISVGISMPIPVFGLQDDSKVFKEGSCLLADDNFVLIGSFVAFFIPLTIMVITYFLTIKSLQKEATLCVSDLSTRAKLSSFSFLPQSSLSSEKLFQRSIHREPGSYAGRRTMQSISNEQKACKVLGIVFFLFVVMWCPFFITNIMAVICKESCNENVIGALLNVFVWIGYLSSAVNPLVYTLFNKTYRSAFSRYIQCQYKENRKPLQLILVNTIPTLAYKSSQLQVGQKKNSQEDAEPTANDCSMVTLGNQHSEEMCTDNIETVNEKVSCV
HGIII-sPLA2 inh: Inhibits HGIII-sPLA2 liposome hydrolysis, primary screen | QFRET BODIPY PC-A2 liposome hydrolysis, fluorescence | inhibition, % at 12.2 µM | 370,000 compounds, 0.56% hits;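 active means inhibition above mean plus 3 SD of compounds lying within the high and low control bounds, cut at about 19% in these data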;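 further: 0% = median of test compound wells and 100% = no enzyme DMSO wells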
Arrestin-AP2 inh: inhibitors of human beta-arrestin and AP2 interaction. FITC-arrestin peptide / GST-AP2 beads, flow cytometry; AP2 beta2 appendage carries R879A mutation. inhibition, % at 10 µM. 340,000 compounds, 0.31% hits. AID 504490;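 active means inhibition above a set limit, near 3 SD of compounds lacking own fluorescence, cut at about 54% in these data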;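 further: plate controls were DMSO wells for no effect and 5 µM unlabelled arrestin peptide for full effect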
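System: GST-AP2 R879A glutathione beads; medium: PBS, Tween 20 0.05%, BSA 0.1%; reagent: fluorescein-tagged arrestin peptide at 50 nM final; schedule: pre-incubation 12 min, peptide binding 1 h, room temperature; detection: flow cytometry, FL1 (488/535 nm); read-out: inhibition as reduced fluorescein signal on beads, percent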
PfM18AAP inh: blocks P. falciparum M18 aspartyl aminopeptidase. 290,000 compounds, 1.2% hits. AID 1822. inhibition, % at 7.35 µM. recombinant PfM18AAP, H-Glu-NHMec fluorogenic cleavage;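 active means inhibition above the campaign mean inhibition over all tested compounds plus 3 SD, cut at about 28% in these data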;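 further: 0% = plate median of test compound wells and 100% = 2 mM ZnCl2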
Lipid droplet: hepatic lipid droplet formation modulation; 240,000 compounds, 0.4% hits; inhibition, % at 6.5 µM; AML12 mouse hepatocytes, oleate lipid droplets, BODIPY imaging;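 active means lipid droplet intensity inhibited by at least 50%, with more than 500 cells counted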
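Assay system: AML12 mouse liver cells | Compound: 6.5 µM single-point dosing | Schedule: Overnight exposure | Technique: Fluorescence imaging, 20x objective, two fields per well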
* = called active by the depositor; · = no result shown.

SMILES	NRP1-CendR mod	HTR2A ag	HGIII-sPLA2 inh	Arrestin-AP2 inh	PfM18AAP inh	Lipid droplet
COc1ccc(NC(=O)c2cnn(-c3ccccc3)c2C)cc1	9	-1	6	8	-8	-3
CC(OC(=O)c1cccc(S(=O)(=O)Nc2cccc(C(F)(F)F)c2)c1)C(=O)Nc1ccc2c(c1)OCCO2 (stereo not drawn)	31*	-6	-74	-17	5	16
CC1C(O)=C(c2nc3ccccc3[nH]2)C(=N)N1c1ccccc1 (stereo not drawn)	4	-5	23*	6	-11	-4
CC(C)Oc1ccc(C(CCNCc2ccc(O)cc2)c2ccccc2)cc1 (stereo not drawn)	25*	-13	-19	2	1	-5
O=C(Cn1ccc(NC(=O)OCc2ccccc2)nc1=O)NCCCc1ccccc1	-10	-3	0	-8	·	·
COc1cccc(/C=N/NC(=O)c2ccoc2C)c1	12	-1	-4	-11	-22	1
CC(C)NCC(O)c1ccc(NS(C)(=O)=O)cc1 (stereo not drawn)	-6	0	3	-1	1	5
CC(C)NS(=O)(=O)c1ccc(CCC(=O)Nc2ccc3c(c2)OCCO3)cc1	-6	7	-2	5	1	3
COc1ccccc1NC(=O)CCn1c(=S)oc2ccccc21	1	-6	1	-14	-2	-1
CCOC(=O)NC(N(O)c1cccc(Cl)c1)C(Cl)(Cl)Cl (stereo not drawn)	5	4	13	-5	31*	-14
O=C(O)c1cccc(S(=O)(=O)N2CCN(C(c3ccccc3)c3ccccc3)CC2)c1	36*	2	-14	36	2	2
O=C1N(c2ccccc2)CC2C(c3ccccc3)C(c3ccccc3)N3CCCC123 (stereo not drawn)	·	·	5	·	·	·
Cc1cccc(-n2ncc3c2CCCC3NC(=O)CCN2CCCCO2)c1C (stereo not drawn)	23*	1	-6	-6	2	-11
COc1cccc(/C=N/Nc2nc3ccccc3[nH]2)c1O	-16	0	12	-5	30*	-6
COC(=O)c1c(C(=O)OC)c(-c2ccc(Cl)c(Cl)c2)n2c1CCC2	23*	-8	·	2	-10	·
CCC1=C(OC(=O)N(CC)CC)N2C(=O)OC(=NCC3CC3)[C@]2(Cc2ccccc2)[C@H]2C1=CC[C@H]1C(=O)N(C)C(=O)[C@H]12	26*	0	-6	5	·	-4
Cc1ccc(C(=O)OCCn2cc(C#N)c(=O)[nH]c2=O)cc1	27*	0	5	13	0	14
CSCC[C@H](NC(=O)OC(C)(C)C)c1nnc(SCc2cccc(F)c2)o1	-8	-6	-2	1	1	·
O=C(Nc1ccc(N2C(=O)CC(c3ccccc3)C2=O)c(Cl)c1)c1ccccn1 (stereo not drawn)	·	·	-34	·	·	·
CCc1ccc(OCC(=O)Nc2cccc3nsnc23)cc1	0	3	0	7	-7	2
COCCN1C=C2C(=O)C(C)(OC(=O)CCC(=O)OC)C(=O)C=C2C=C1C1CC1 (stereo not drawn)	29*	5	·	5	·	·
CCOC(=O)C1=C(COC(=O)/C=C/c2ccc(OC)cc2OC)NC(=O)NC1C (stereo not drawn)	-21	-1	-4	13	·	·
O=C(N=Nc1c(O)[nH]c2ccccc12)c1cccc(S(=O)(=O)Nc2ccccc2Cl)c1	-4	-2	-2	7	4	·
O=S1(=O)c2ccc(Br)cc2OC[C@H](c2ccccc2)N1Cc1ccccc1	·	·	0	·	·	·
CC(C)NC(=O)N(C)C[C@H]1Oc2ccc(NC(=O)Nc3ccccc3)cc2C(=O)N([C@H](C)CO)C[C@@H]1C	34*	5	1	4	·	·
SMILES	NRP1-CendR mod	HTR2A ag	HGIII-sPLA2 inh	Arrestin-AP2 inh	PfM18AAP inh	Lipid droplet
COC(=O)C1=C(C)N(Cc2ccc(C(F)(F)F)cc2)C(=NCc2ccccc2)NC1c1ccccc1 (stereo not drawn)	·	·	-2	·	·	·
Cc1cc(NC(=O)c2ccccc2O)nc(C)n1	3	3	-3	13	2	5
Cc1cccc(-c2n[nH]c(=S)n2/N=C/C=C/c2ccco2)c1	-30	3	31*	-4	11	-3
CCCn1c(/C=N/Nc2nc3ccccc3[nH]2)nc2ccccc21	-3	-5	31*	·	2	-34
Cc1c(S(=O)(=O)N2CCCC(C(=O)O)C2)cnn1C (stereo not drawn)	22*	-3	0	10	1	20
CCCS(=O)(=O)NC(=O)C1(C)CCCN(C(=O)c2ccccc2F)C1 (stereo not drawn)	11	3	7	·	·	·
Cc1cc(C(=O)NCc2cccs2)c(C)o1	-11	-1	5	1	12	-27
CC/C(=C1/C(=O)CC(C)(C)C(C(=O)OC)C1=O)N1CCCC1 (stereo not drawn)	35*	7	6	11	-2	·
COc1ccc(C(=O)NNC(=O)c2ccc(C(C)(C)C)cc2)cc1	5	4	-11	-21	5	-2
COc1cccc(N2CCN(C3CC(=O)N(c4ccc(Cl)c(Cl)c4)C3=O)CC2)c1 (stereo not drawn)	-4	-2	-32	-5	-7	-13
COC(=O)c1ccc(Sc2ccc(C)cc2)c(N)c1	-2	-3	2	4	1	·
C[C@@H]1CN([C@@H](C)CO)C(=O)CCCn2cc(nn2)CO[C@H]1CN(C)C(=O)Nc1ccc(C(F)(F)F)cc1	·	·	7	·	·	·
Cc1nn(-c2ccccc2)c(C)c1C(=O)OCC(=O)Nc1ccccc1	26*	-4	-1	-16	·	·
COc1ccc(C(=O)c2[nH]c(N)c(C(=O)c3ccccc3)c2-c2ccc(OC)c(OC)c2)cc1	·	·	9	·	·	·
Cc1cc(/C=N/n2cnnc2)c(C)n1-c1cccc(Cl)c1	-12	3	6	-8	29*	1
C[C@@H]1O[C@@H](OC[C@H]2O[C@@H](Oc3c(-c4ccc(O)c(O)c4)oc4cc(O)cc(O)c4c3=O)[C@H](O)[C@@H](O)[C@@H]2O)[C@H](O)[C@H](O)[C@H]1O	-13	-2	0	-4	64*	-2
CC1(OC(=O)c2cccs2)C(=O)C=C2C=C3CCCN3C=C2C1=O (stereo not drawn)	41*	1	·	28	·	-20
COc1ccc(CCC(=O)N2c3ccccc3N=C(c3ccc(C(F)(F)F)cc3)C2C(=O)NC2CCCC2)cc1 (stereo not drawn)	-8	-6	3	·	·	·
CCSc1nnc(-c2cc(Br)ccc2N=Cc2c(C)[nH]n(-c3ccccc3)c2=O)c(=O)[nH]1	-13	7	5	3	-7	3
O=C(NCc1n[nH]c(=S)n1-c1ccc(F)cc1)c1ccc(S(=O)(=O)N2CCOCC2)cc1	-2	-6	7	-11	28*	0
CC(=O)Nc1cccc(-c2ccnc3c2CC(C(=O)Nc2ccc(Cl)cc2)O3)c1 (stereo not drawn)	-2	1	-48	·	·	·
CC(CCN1CCC(C(O)(c2ccccc2)c2ccccc2)CC1)Oc1cccc(Br)c1 (stereo not drawn)	·	·	-23	·	·	·
